According to ChEMBL document CHEMBL4706674 (Bioorg Med Chem Lett, 2021):

Columns and labels:
[1] = system: Human immunodeficiency virus 1; assay: Antiviral activity against wild type HIV-1 NL4-3 infected in MT-2 cells assessed as inhibition of viral replication in presence of 10% of fetal bovine serum by luciferase reporter gene based multicycle replication assay; assay type: functional, organism-based; conditions: Human immunodeficiency virus 1, NL4-3, MT2
[2] = Cytotoxicity against human MT2 cells; assay type: cell-based
[3] = system: Human immunodeficiency virus 1; assay: Antiviral activity against wild type HIV-1 NL4-3 harbouring Gag AV370 mutant infected in MT-2 cells assessed as inhibition of viral replication in presence of 10% of fetal bovine serum by luciferase reporter gene based multicycle replication assay; assay type: functional, organism-based; conditions: Human immunodeficiency virus 1, NL4-3, MT2
Outline: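 Multiple-cycle replication assay in MT-2 cells using NL4-3-derived virus carrying a Renilla luciferase reporter (NLRepRlucP373S) as the growth marker. V370A and ΔV370 viruses are identical to WT except for that single substitution or deletion at position 370.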

[4] = system: Human immunodeficiency virus 1; assay: Antiviral activity against wild type HIV-1 NL4-3 harbouring Gag V370A mutant infected in MT-2 cells assessed as inhibition of viral replication in presence of 10% of fetal bovine serum by luciferase reporter gene based multicycle replication assay; assay type: functional, organism-based; conditions: Human immunodeficiency virus 1, NL4-3, MT2
[5] = AUCtotal in rat at 5 mg/kg, po measured after 24 hrs; assay type: ADME, organism-based; design: route oral, dose 5 mg/kg, time 24 hrs; conditions: in vivo
Outline: (§1)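 Rats dosed 5 mg/kg PO and 1 mg/kg IV; each value is the mean of 3 rats unless otherwise noted (some n = 2). Vehicle PEG 300/ethanol/Tween 80 (89:10:1 v/v), or PEG 300/ethanol/0.1 N NaOH/Tween 80 (84.5:10:5:0.5 v/v). F, tmax, Cmax and CL come from a full 24 h PK screen. AUCtotal is derived from the full 24 h run plus a 6 h PK screen.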

[6] = Metabolic stability in human liver microsomes assessed as half life; assay type: ADME, Microsome; conditions: time 2 min
[7] = Cmax in rat at 5 mg/kg, po measured after 24 hrs; assay type: ADME, organism-based; design: route oral, dose 5 mg/kg, time 24 hrs; conditions: in vivo; outline: as §1
[8] = Clearance in rat at 1 mg/kg, iv measured after 24 hrs; assay type: ADME, organism-based; conditions: in vivo; outline: as §1
[9] = system: Human immunodeficiency virus 1; assay: Antiviral activity against wild type HIV-1 NL4-3 infected in MT-2 cells assessed as inhibition of viral replication in presence of 40% human serum and 27 mg/ml human serum albumin by luciferase reporter gene based multicycle replication assay; assay type: functional, organism-based; conditions: Human immunodeficiency virus 1, NL4-3, MT2
[10] = system: Human immunodeficiency virus 1; assay: Antiviral activity against wild type HIV-1 NL4-3 harbouring Gag A364V mutant infected in MT-2 cells assessed as inhibition of viral replication in presence of 10% of fetal bovine serum by luciferase reporter gene based multicycle replication assay; assay type: functional, organism-based; conditions: Human immunodeficiency virus 1, NL4-3, MT2
[11] = system: Human immunodeficiency virus 1; assay: Antiviral activity against wild type HIV-1 NL4-3 harbouring Gag […]/V370A mutant infected in MT-2 cells assessed as inhibition of viral replication in presence of 10% of fetal bovine serum by luciferase reporter gene based multicycle replication assay; assay type: functional, organism-based; conditions: Human immunodeficiency virus 1, NL4-3, MT2
[12] = Metabolic stability in rat liver microsomes assessed as half life; assay type: ADME, Microsome; conditions: time 2 min
[13] = Tmax in rat at 5 mg/kg, po measured after 24 hrs; assay type: ADME, organism-based; conditions: in vivo; outline: as §1
[14] = Oral bioavailability in rat measured at 5 mg/kg up to 24 hrs; assay type: ADME, organism-based; conditions: in vivo; outline: as §1
[15] = Volume of distribution at steady state in rat at 1 mg/kg, iv; assay type: ADME, organism-based; conditions: in vivo, read-out: Vdss
[16] = system: Human immunodeficiency virus 1; assay: Antiviral activity against wild type HIV-1 NL4-3 harbouring Gag AV370/T371A mutant infected in MT-2 cells assessed as inhibition of viral replication in presence of 10% of fetal bovine serum by luciferase reporter gene based multicycle replication assay; assay type: functional, organism-based; conditions: Human immunodeficiency virus 1, NL4-3, MT2
[17] = AUC (0 to 24) in rat at 5 mg/kg, po measured after 24 hrs; assay type: ADME, organism-based; design: route oral, time 24 hrs, dose 5 mg/kg; conditions: in vivo
Outline: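 Rats dosed orally at 5 mg/kg (IV arm 1 mg/kg). Vehicle was PEG 300/ethanol/Tween 80 (89:10:1 v/v) or PEG 300/ethanol/0.1 N NaOH/Tween 80 (84.5:10:5:0.5 v/v). Values are the mean of 3 rats unless noted (some n = 2), from a full 24 h PK run; AUC_total also drew on a 6 h PK screen.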

| Structure (SMILES) | EC50 [1] [nM] | CC50 [2] [nM] | EC50 [3] [nM] | EC50 [4] [nM] | EC50 [9] [nM] | EC50 [11] [nM] | other results |
| --- | --- | --- | --- | --- | --- | --- | --- |
| C=C(C)[C@@H]1CC[C@]2(CO)CC[C@]3(C)[C@H](CC[C@@H]4[C@@]5(C)CC=C(C#CC(=O)O)C(C)(C)[C@@H]5CC[C@]43C)[C@@H]12 | 252 | > 10000 | > 3000 | > 3000 | – | – | – |
| C=C(C)[C@@H]1CC[C@]2(NCCN3CCS(=O)(=O)CC3)CC[C@]3(C)[C@H](CC[C@@H]4[C@@]5(C)CC=C(C6=CC7(C6)CC(C(=O)O)C7)C(C)(C)[C@@H]5CC[C@]43C)[C@@H]12 (stereo partly drawn) | 1.5 | 11900 | 5.9 | 1.6 | 7 | 49 | AUC [5]: 13.5 µM·h; half-life [6]: 1.15 h; Cmax [7]: 900 nM; clearance [8]: 2.9 mL/min/kg; EC50 [10]: 980 nM; half-life [12]: > 2 h; Tmax [13]: 6.3 h; bioavailability [14]: 32%; Vd [15]: 1.4 L/kg |
| C=C(C)[C@@H]1CC[C@]2(NCCN3CCC(S(C)(=O)=O)CC3)CC[C@]3(C)[C@H](CC[C@@H]4[C@@]5(C)CC=C(c6ccc(C(=O)O)cc6)C(C)(C)[C@@H]5CC[C@]43C)[C@@H]12 | 1.9 | – | – | – | – | – | – |
| C=C(C)[C@@H]1CC[C@]2(C(=O)O)CC[C@]3(C)[C@H](CC[C@@H]4[C@@]5(C)CC=C(C6=CC7(C6)CC(C(=O)O)(C(=O)O)C7)C(C)(C)[C@@H]5CC[C@]43C)[C@@H]12 | 28.3 | 18600 | 437 | 85.4 | – | – | – |
| C=C(C)[C@@H]1CC[C@]2(NCCN3CCS(=O)(=O)CC3)CC[C@]3(C)[C@H](CC[C@@H]4[C@@]5(C)CC=C(CCCCC(=O)O)C(C)(C)[C@@H]5CC[C@]43C)[C@@H]12 | 2.3 | 10200 | – | – | – | – | EC50 [16]: 118 nM |
| C=C(C)[C@@H]1CC[C@]2(NCCN3CCC(S(C)(=O)=O)CC3)CC[C@]3(C)[C@H](CC[C@@H]4[C@@]5(C)CC=C(C6=CC[C@H](C(=O)O)CC6)C(C)(C)[C@@H]5CC[C@]43C)[C@@H]12 | 1.4 | 9100 | 4.2 | – | 6.6 | 9.6 | EC50 [10]: 878 nM |
| C=C(C)[C@@H]1CC[C@]2(C(=O)O)CC[C@]3(C)[C@H](CC[C@@H]4[C@@]5(C)CC=C(c6ccc(C(=O)O)cc6)C(C)(C)[C@@H]5CC[C@]43C)[C@@H]12 | – | – | – | – | 316 | – | half-life [6]: > 2 h; clearance [8]: 1 mL/min/kg; half-life [12]: > 2 h; Tmax [13]: 4 h; AUC at 24 h [17]: 5.7 µM·h; Vd [15]: 0.1 L/kg |
| C=C(C)[C@@H]1CC[C@]2(NCCN3CCS(=O)(=O)CC3)CC[C@]3(C)[C@H](CC[C@@H]4[C@@]5(C)CC=C(C6=CC[C@H](C(=O)O)CC6)C(C)(C)[C@@H]5CC[C@]43C)[C@@H]12 | 1.3 | 4100 | 4.1 | 2 | 5 | – | – |
| C=C(C)[C@@H]1CC[C@]2(NCCN3CCS(=O)(=O)CC3)CC[C@]3(C)[C@H](CC[C@@H]4[C@@]5(C)CC=C(CCC(C)(C)CC(=O)O)C(C)(C)[C@@H]5CC[C@]43C)[C@@H]12 | 1.3 | 12300 | 2.3 | – | 6.8 | 1.6 | EC50 [10]: 1290 nM |
| C=C(C)[C@@H]1CC[C@]2(NCCN3CCS(=O)(=O)CC3)CC[C@]3(C)[C@H](CC[C@@H]4[C@@]5(C)CC=C(C6=CCC(C(=O)O)(C(=O)O)CC6)C(C)(C)[C@@H]5CC[C@]43C)[C@@H]12 | 99 | 13200 | 40.1 | 39.2 | – | 113 | – |
| C=C(C)[C@@H]1CC[C@]2(NCCN3CCS(=O)(=O)CC3)CC[C@]3(C)[C@H](CC[C@@H]4[C@@]5(C)CC=C(C6=CC[C@@H](C(=O)O)CC6)C(C)(C)[C@@H]5CC[C@]43C)[C@@H]12 | 0.9 | 12200 | 3.1 | 1.3 | 5.7 | – | AUC [5]: 15.8 µM·h; half-life [6]: 0.967 h; Cmax [7]: 1100 nM; clearance [8]: 4.3 mL/min/kg; half-life [12]: > 2 h; Tmax [13]: 2.7 h; bioavailability [14]: 58%; Vd [15]: 2.3 L/kg |
| C=C(C)[C@@H]1CC[C@]2(NCCN3CCS(=O)(=O)CC3)CC[C@]3(C)[C@H](CC[C@@H]4[C@@]5(C)CC=C(CC6CCC(C(=O)O)CC6)C(C)(C)[C@@H]5CC[C@]43C)[C@@H]12 (stereo partly drawn) | 3 | 13500 | – | – | – | 12.4 | EC50 [16]: 5.6 nM; EC50 [10]: 1850 nM |
| C=C(C)[C@@H]1CC[C@]2(NCCN3CCS(=O)(=O)CC3)CC[C@]3(C)[C@H](CC[C@@H]4[C@@]5(C)CC=C(CCCC(C(=O)O)C(=O)O)C(C)(C)[C@@H]5CC[C@]43C)[C@@H]12 | 306 | > 30000 | – | – | – | – | EC50 [16]: 555 nM |
| C=C(C)[C@@H]1CC[C@]2(NCCN3CCS(=O)(=O)CC3)CC[C@]3(C)[C@H](CC[C@@H]4[C@@]5(C)CC=C(C6=CC7(C6)CC(C(=O)O)(C(=O)O)C7)C(C)(C)[C@@H]5CC[C@]43C)[C@@H]12 | 13 | > 30000 | 61.1 | 28.8 | – | – | – |
| C=C(C)[C@@H]1CC[C@]2(NCCN3CCS(=O)(=O)CC3)CC[C@]3(C)[C@H](CC[C@@H]4[C@@]5(C)CC=C(CCCC(C)(C)C(=O)O)C(C)(C)[C@@H]5CC[C@]43C)[C@@H]12 | 5.3 | 8200 | – | – | – | – | EC50 [16]: 29.7 nM |
| C=C(C)[C@@H]1CC[C@]2(NCCN3CCC(S(C)(=O)=O)CC3)CC[C@]3(C)[C@H](CC[C@@H]4[C@@]5(C)CC=C(C6=CC[C@@H](C(=O)O)CC6)C(C)(C)[C@@H]5CC[C@]43C)[C@@H]12 | 2.7 | 9000 | 2.7 | – | 5 | 14.7 | EC50 [10]: 1800 nM |
| C=C(C)[C@@H]1CC[C@]2(NCCN3CCS(=O)(=O)CC3)CC[C@]3(C)[C@H](CC[C@@H]4[C@@]5(C)C=CC(=C6CC7(C6)CC(C(=O)O)(C(=O)O)C7)C(C)(C)[C@@H]5CC[C@]43C)[C@@H]12 | 26.7 | > 10000 | 60.8 | 53.1 | – | – | – |
| C=C(C)[C@@H]1CC[C@]2(NCCN3CCS(=O)(=O)CC3)CC[C@]3(C)[C@H](CC[C@@H]4[C@@]5(C)CC=C(C6=CCC(C(=O)O)CC6)C(C)(C)[C@@H]5CC[C@]43C)[C@@H]12 (stereo partly drawn) | 0.6 | 9600 | 2.1 | 0.8 | 8.9 | – | – |
| C=C(C)[C@@H]1CC[C@]2(C(=O)O)CC[C@]3(C)[C@H](CC[C@@H]4[C@@]5(C)CC[C@H](OC(=O)CC(C)(C)C(=O)O)C(C)(C)[C@@H]5CC[C@]43C)[C@@H]12 [BEVIRIMAT] | – | – | – | – | – | – | half-life [6]: > 2 h; half-life [12]: 0.492 h; Tmax [13]: 1.8 h; F ([14]; 5 mg/kg, 24 h): 54% |
